# According to ChEMBL document CHEMBL1177728, “Discovery and optimization of boronic acid based inhibitors of autotaxin” (J Med Chem, 2010):
# Molecular target: Autotaxin (Homo sapiens, UniProt Q13822)
# Assay: Inhibition of 6x-histidine-tagged human recombinant ATX expressed in HEK293 cells assessed as lysophosphatidulcholine release at 5 uM
# Assay type: cell-based
# Summary of the method: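 LPC (18:1) choline release: ATX (~40 nM) secreted by transfected HEK293 cells into serum-free medium, TALON-purified, in 50 mM Tris-HCl pH 7.4 with 0.01% Triton X-100. Substrate added as 80 μM LPC with 10 mM MgCl2 and CaCl2, 3 h at 37 C. Choline read at 405 nm by choline oxidase/HRP/ABTS with compound-absorbance correction. IC50 over 10 concentrations (0.01–30 μM); inhibition at 5 μM final.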
row,SMILES,inhibition [%]
1,O=C1S/C(=C\c2ccc(OCc3ccc(B(O)O)cc3)cc2)C(=O)N1Cc1ccc(F)cc1,99
2,CCCCCN1C(=O)S/C(=C\c2ccc(OCc3ccc(C(=O)O)cc3)c(OC)c2)C1=O,15
3,COc1cc(/C=C2/SC(=O)N(Cc3c(F)c(F)c(F)c(F)c3F)C2=O)ccc1OCc1ccc(C(=O)O)cc1,10
4,COc1cc(/C=C2\SC(=O)N(Cc3cccc(C#N)c3)C2=O)ccc1OCc1ccc(C(=O)O)cc1,44
5,COc1cc(/C=C2\SC(=O)N(Cc3ccccc3C#N)C2=O)ccc1OCc1ccc(C(=O)O)cc1,17
6,COc1cc(/C=C2\SC(=O)N(Cc3ccc(C(F)(F)F)cc3)C2=O)ccc1OCc1ccc(C(=O)O)cc1,32
7,COc1cc(/C=C2\SC(=O)N(C(c3ccccc3)c3ccccc3)C2=O)ccc1OCc1ccc(C(=O)O)cc1,4
8,COc1cc(/C=C2\SC(=O)N(Cc3ccc(C(=O)O)cc3[N+](=O)[O-])C2=O)ccc1OCc1ccc(C(=O)O)cc1,31
9,COc1cc(/C=C2\SC(=O)N(Cc3cccc(Cl)c3)C2=O)ccc1OCc1ccc(C(=O)O)cc1,29
10,COC(=O)c1cccc(CN2C(=O)S/C(=C\c3ccc(OCc4ccc(C(=O)O)cc4)c(OC)c3)C2=O)c1,30
11,COc1cc(/C=C2\SC(=O)N(Cc3ccc(Cl)cc3)C2=O)ccc1OCc1ccc(C(=O)O)cc1,57
12,COc1cc(/C=C2\SC(=O)N(Cc3cccc(F)c3)C2=O)ccc1OCc1ccc(C(=O)O)cc1,64
13,COc1cc(/C=C2\SC(=O)N(Cc3ccc(F)cc3C(F)(F)F)C2=O)ccc1OCc1ccc(C(=O)O)cc1,13
14,COc1cc(/C=C2\SC(=O)N(Cc3cccc(Br)c3)C2=O)ccc1OCc1ccc(C(=O)O)cc1,26
15,COc1cc(/C=C2\SC(=O)N(CC(=O)c3ccc(Cl)cc3)C2=O)ccc1OCc1ccc(C(=O)O)cc1,35
16,COc1cc(/C=C2\SC(=O)N(Cc3ccccn3)C2=O)ccc1OCc1ccc(C(=O)O)cc1,10
17,COc1cc(/C=C2\SC(=O)N(Cc3ccccc3Cl)C2=O)ccc1OCc1ccc(C(=O)O)cc1,57
18,COc1cc(/C=C2\SC(=O)N(CCN3C(=O)c4ccccc4C3=O)C2=O)ccc1OCc1ccc(C(=O)O)cc1,0
19,COc1cc(/C=C2\SC(=O)N(Cc3ccccc3Br)C2=O)ccc1OCc1ccc(C(=O)O)cc1,72
20,COc1cc(/C=C2\SC(=O)N(Cc3ccc(Br)cc3)C2=O)ccc1OCc1ccc(C(=O)O)cc1,23
21,COc1cc(/C=C2\SC(=O)N(Cc3ccc(CC(=O)O)cc3)C2=O)ccc1OCc1ccc(C(=O)O)cc1,42
22,COC(=O)c1ccc(CN2C(=O)S/C(=C\c3ccc(OCc4ccc(C(=O)O)cc4)c(OC)c3)C2=O)cc1,31

# Continued, values first:
row,inhibition [%],SMILES
1,11,COc1cc(/C=C2\SC(=O)N(Cc3ccc(C)cc3)C2=O)ccc1OCc1ccc(C(=O)O)cc1
2,51,COc1cc(/C=C2\SC(=O)N(Cc3ccc(F)cc3Br)C2=O)ccc1OCc1ccc(C(=O)O)cc1
3,38,COc1cc(/C=C2/SC(=O)N(Cc3c(Cl)cccc3Cl)C2=O)ccc1OCc1ccc(C(=O)O)cc1
4,11,COc1ccc(CN2C(=O)S/C(=C\c3ccc(OCc4ccc(C(=O)O)cc4)c(OC)c3)C2=O)cc1
5,17,COc1cc(/C=C2\SC(=O)N(Cc3cccnc3)C2=O)ccc1OCc1ccc(C(=O)O)cc1
6,19,C=CCN1C(=O)S/C(=C\c2ccc(OCc3ccc(C(=O)O)cc3)c(OC)c2)C1=O
7,46,COc1cc(/C=C2\SC(=O)N(Cc3cccc(C(F)(F)F)c3)C2=O)ccc1OCc1ccc(C(=O)O)cc1
8,5,COc1cc(/C=C2\SC(=O)N(C(C)c3ccccc3)C2=O)ccc1OCc1ccc(C(=O)O)cc1 (stereo not drawn)
9,23,COc1cc(/C=C2\SC(=O)N(CC(=O)c3ccc(Br)cc3)C2=O)ccc1OCc1ccc(C(=O)O)cc1
10,12,COc1cc(/C=C2\SC(=O)N(Cc3ccc(OC(F)(F)F)cc3)C2=O)ccc1OCc1ccc(C(=O)O)cc1
11,20,COc1cccc(CN2C(=O)S/C(=C\c3ccc(OCc4ccc(C(=O)O)cc4)c(OC)c3)C2=O)c1
